The target of data set [1] is T1, Alpha-1A adrenergic receptor (Homo sapiens, UniProt P35348).
T1 sequence (P35348 whole entry): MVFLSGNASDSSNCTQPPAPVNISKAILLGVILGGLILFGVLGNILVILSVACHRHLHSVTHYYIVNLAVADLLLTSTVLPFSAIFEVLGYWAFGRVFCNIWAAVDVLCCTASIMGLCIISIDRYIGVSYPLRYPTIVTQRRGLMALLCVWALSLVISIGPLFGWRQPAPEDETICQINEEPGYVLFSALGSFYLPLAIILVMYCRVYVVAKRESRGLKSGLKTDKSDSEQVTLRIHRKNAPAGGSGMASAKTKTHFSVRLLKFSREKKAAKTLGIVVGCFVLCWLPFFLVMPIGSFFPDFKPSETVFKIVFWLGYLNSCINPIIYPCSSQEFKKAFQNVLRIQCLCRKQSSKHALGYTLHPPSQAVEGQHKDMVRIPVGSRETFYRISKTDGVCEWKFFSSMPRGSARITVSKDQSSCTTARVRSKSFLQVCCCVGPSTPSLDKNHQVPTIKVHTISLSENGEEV
Nature of the data set: Displacement of [3H]prazosin from human alpha1A-adrenoceptor expressed in CHO cell membranes measured after 30 mins. Put shortly: (§1)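 Membranes (30 µg protein) from stably transfected CHO cells, each expressing one human α1 subtype, incubated 30 min at 25 °C in 50 mM Tris-HCl pH 7.4 with 0.1-0.4 nM [3H]prazosin and competitor 1 pM-10 µM. Nonspecific binding defined with 10 µM phentolamine. Filtration over PEI-treated filters. Ki from IC50 via Cheng-Prusoff; 2-3 experiments in triplicate.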

For data set [2], the target named is T2, Alpha-1B adrenergic receptor (Homo sapiens, UniProt P35368).
T2 sequence (P35368 whole entry): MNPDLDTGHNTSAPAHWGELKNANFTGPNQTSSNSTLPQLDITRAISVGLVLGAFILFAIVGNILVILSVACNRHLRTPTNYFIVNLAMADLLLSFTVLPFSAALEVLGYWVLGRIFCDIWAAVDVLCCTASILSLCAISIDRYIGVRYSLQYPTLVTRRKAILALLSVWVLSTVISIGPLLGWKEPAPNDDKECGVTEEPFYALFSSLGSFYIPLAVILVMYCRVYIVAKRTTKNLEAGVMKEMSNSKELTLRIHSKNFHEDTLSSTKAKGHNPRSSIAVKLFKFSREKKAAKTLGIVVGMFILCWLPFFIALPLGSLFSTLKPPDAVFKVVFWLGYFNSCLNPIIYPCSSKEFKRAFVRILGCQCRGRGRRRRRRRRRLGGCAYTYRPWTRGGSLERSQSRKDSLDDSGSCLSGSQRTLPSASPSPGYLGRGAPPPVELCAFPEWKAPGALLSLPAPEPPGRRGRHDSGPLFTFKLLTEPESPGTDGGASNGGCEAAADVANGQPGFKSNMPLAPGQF
Nature of the data set: Displacement of [3H]prazosin from human alpha1B-adrenoceptor expressed in CHO cell membranes measured after 30 mins. The method in brief: as §1
A general note: In a radioligand displacement assay an active substance lowers the binding of a labelled ligand.

Data set [3] addresses T3, Alpha-1D adrenergic receptor (Homo sapiens, UniProt P25100).
T3 sequence (P25100 whole entry): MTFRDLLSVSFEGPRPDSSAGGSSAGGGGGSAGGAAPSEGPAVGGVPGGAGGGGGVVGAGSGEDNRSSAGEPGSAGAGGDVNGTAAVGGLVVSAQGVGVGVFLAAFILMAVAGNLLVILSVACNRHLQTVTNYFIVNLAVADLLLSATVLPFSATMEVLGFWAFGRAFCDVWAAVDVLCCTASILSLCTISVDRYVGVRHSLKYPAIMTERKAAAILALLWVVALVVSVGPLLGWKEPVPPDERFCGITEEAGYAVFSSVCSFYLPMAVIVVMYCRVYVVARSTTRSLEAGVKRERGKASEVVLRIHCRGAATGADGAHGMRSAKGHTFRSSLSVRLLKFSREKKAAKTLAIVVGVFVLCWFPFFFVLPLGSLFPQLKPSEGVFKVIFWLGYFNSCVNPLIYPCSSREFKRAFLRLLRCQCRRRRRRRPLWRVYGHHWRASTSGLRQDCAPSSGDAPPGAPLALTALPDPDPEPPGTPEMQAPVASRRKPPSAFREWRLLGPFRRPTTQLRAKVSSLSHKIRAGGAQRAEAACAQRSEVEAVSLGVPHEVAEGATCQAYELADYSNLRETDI
Briefly: Displacement of [3H]prazosin from human alpha1D-adrenoceptor expressed in CHO cell membranes measured after 30 mins. The method in brief:
as §1

Data set [4] addresses T4, Alpha-1A adrenergic receptor (Rattus norvegicus) (UniProt P43140).
T4 sequence (whole entry): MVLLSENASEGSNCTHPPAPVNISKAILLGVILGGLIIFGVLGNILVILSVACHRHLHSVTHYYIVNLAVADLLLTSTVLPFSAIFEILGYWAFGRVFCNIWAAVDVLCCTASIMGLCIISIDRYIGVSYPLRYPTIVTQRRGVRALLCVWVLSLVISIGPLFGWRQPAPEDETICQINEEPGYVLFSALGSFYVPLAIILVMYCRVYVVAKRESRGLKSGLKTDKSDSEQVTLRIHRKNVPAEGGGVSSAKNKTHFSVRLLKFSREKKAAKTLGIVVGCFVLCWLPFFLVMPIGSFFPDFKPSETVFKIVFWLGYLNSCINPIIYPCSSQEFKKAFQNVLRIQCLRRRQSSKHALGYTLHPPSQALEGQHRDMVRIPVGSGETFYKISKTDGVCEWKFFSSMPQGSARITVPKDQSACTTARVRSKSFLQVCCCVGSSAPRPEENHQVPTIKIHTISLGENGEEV
Nature of the data set: Antagonist activity at alpha1A-adrenoceptor in Wistar rat prostatic vas deference assessed as inhibition of (-)-NE-induced contractions preincubated for 60 mins before (-)-NE challenge measured after 45 mins. The method in brief: (§2)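 Male Wistar rats (275-300 g); prostatic vas deferens segments (2 cm) under 0.35 g tension at 37 °C in Tyrode with cocaine, aerated 5% CO2/95% O2. Tissue primed twice with 10 µM (-)-NE, then a cumulative isotonic (-)-NE curve. Antagonist equilibrated 60 min before a repeat curve. Line 1 gives pKB = log(DR-1) - log[B] at one or two concentrations; line 4 gives pA2 from Schild plot, slope constrained to -1. Mean ± SE, 4-5 experiments.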

In data set [5] the target is T5, Alpha-1B adrenergic receptor (Rattus norvegicus, UniProt P15823).
T5 sequence (P15823 whole entry): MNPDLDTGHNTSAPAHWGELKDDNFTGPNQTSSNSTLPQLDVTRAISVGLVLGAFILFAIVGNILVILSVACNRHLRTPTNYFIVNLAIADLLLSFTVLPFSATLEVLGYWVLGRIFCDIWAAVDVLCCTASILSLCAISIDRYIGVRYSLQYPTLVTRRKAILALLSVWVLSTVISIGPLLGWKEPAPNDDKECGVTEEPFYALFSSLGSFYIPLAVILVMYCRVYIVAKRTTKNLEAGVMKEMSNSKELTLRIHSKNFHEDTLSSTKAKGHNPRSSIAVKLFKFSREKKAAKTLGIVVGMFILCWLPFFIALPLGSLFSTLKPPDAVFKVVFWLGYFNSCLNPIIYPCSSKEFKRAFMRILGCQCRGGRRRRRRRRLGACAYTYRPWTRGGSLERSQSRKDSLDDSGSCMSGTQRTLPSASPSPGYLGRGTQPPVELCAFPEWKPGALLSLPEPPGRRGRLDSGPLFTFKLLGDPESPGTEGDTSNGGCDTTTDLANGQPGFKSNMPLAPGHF
Nature of the data set: Antagonist activity at alpha1B-adrenoceptor in Wistar rat spleen assessed as inhibition of phenylphrine-induced contractions measured after 30 mins in presence of (+/-)-propranolol hydrochloride. To be noted: 0.5 h. Put shortly:
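Male Wistar rat spleen strips in Krebs-type solution at 37 °C with (±)-propranolol 4 µM, under 1 g resting tension, equilibrated 2 h. Cumulative isometric phenylephrine curves at 30 min intervals; first discarded, second used as control, then a curve after 30 min antagonist incubation. pKB = log(DR-1) - log[B] from ED50 ratio. Mean ± SE, 4-5 experiments.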

The target of data set [6] is T6, Alpha-1D adrenergic receptor (Rattus norvegicus) (UniProt P23944).
T6 sequence (whole entry): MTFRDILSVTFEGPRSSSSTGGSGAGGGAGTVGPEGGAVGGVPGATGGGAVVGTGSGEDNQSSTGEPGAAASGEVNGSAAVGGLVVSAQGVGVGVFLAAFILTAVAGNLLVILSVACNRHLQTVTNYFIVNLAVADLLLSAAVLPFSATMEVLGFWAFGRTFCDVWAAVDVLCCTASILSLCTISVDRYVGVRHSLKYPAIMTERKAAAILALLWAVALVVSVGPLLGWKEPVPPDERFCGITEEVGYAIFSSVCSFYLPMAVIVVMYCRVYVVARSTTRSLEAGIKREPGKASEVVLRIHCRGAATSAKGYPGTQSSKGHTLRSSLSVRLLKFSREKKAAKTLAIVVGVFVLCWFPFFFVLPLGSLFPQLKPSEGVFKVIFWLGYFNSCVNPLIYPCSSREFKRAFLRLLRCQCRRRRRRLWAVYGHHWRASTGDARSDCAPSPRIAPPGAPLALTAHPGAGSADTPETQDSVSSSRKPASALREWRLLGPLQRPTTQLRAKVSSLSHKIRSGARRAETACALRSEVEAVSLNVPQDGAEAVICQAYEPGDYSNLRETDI
Briefly: Antagonist activity at alpha1D-adrenoceptor in Wistar rat thoracic aorta assessed as inhibition of (-)-NE-induced contractions preincubated for 60 mins before (-)-NE challenge measured after 1 hr in presence of normetanephrine hydrochloride and (+/-)-propranolol hydrochloride. Put shortly:
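Male Wistar rat thoracic aorta strips, endothelium rubbed off and checked by loss of 100 µM acetylcholine relaxation after 1 µM (-)-NE contraction. Krebs solution, 1 g tension, at least 2 h equilibration. Isometric cumulative (-)-NE curves at 1 h intervals; third used as control, fourth after 60 min antagonist. pKB from the ED50 dose ratio. Mean ± SE, 4-5 experiments.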

Data set [7] addresses T7, Alpha-1A adrenergic receptor (Rattus norvegicus, UniProt P43140).
T7 sequence (P43140 whole entry): T4 sequence (whole entry)
Nature of the data set: Competitive antagonist activity at alpha1A-adrenoceptor in Wistar rat prostatic vas deference assessed as inhibition of (-)-NE-induced contractions preincubated for 60 mins before (-)-NE challenge measured after 45 mins by Schild plot analysis. To be noted: read-out: pA2 (converted). Put shortly: as §2

Take `CC(C)Oc1ccccc1N1CCN(CCc2ccccc2)CC1`: the results for the Ki in data set [1], in data set [2] and in data set [3] were 5.01 nM, 77.6 nM and 4.57 nM, respectively. The pKb in data set [4] was 8.29; in data set [5], 7.94; in data set [6], 8.59.

For the molecule `COc1ccc(CCN2CCN(c3ccccc3OC(C)C)CC2)cc1`, the Ki is 2.24 nM in data set [1], 14.8 nM in data set [2] and 3.09 nM in data set [3].

With `CCOc1ccccc1N1CCN(CCc2ccc3c(c2)OCO3)CC1`, the Ki in data set [1] was 1.12 nM; in data set [2], 5.37 nM; in data set [3], 1.51 nM. The negative logarithm of the Kb (pKb) in data set [4] came out at 9.09; in data set [5], 8.85; in data set [6], 8.84.

Turning to `CCOc1ccccc1N1CCN(CCc2ccc(OC)c(OC)c2)CC1`, the Ki in data set [1] is 2.09 nM; in data set [2], 15.8 nM; in data set [3], 0.603 nM. Further, the pKb came out at 9.1 in data set [4], 8.89 in data set [5] and 8.79 in data set [6].

For `CC(C)Oc1ccccc1N1CCN(CCc2ccc3c(c2)OCO3)CC1`, the Ki in data set [1] is 0.389 nM; in data set [2], 12.9 nM; in data set [3], 1.74 nM. Also, the pKb came to 8.27 in data set [4], 8.03 in data set [5] and 8.33 in data set [6]. The Kb in data set [7] was 4.17 nM.

With `COc1ccc(CCN2CCN(c3ccccc3OC(C)C)CC2)cc1OC`, the Ki was 2 nM in data set [1], 10.5 nM in data set [2] and 1.35 nM in data set [3]. Moreover, the results for the negative logarithm of the Kb (pKb) in data set [4], in data set [5] and in data set [6] were 9.55, 8.74 and 9.12, respectively.

With `CCOc1ccccc1N1CCN(CCc2ccc(OC)cc2)CC1`, the values for the inhibitory constant (Ki) in data set [1], in data set [2] and in data set [3] were 1.12 nM, 10.2 nM and 1.35 nM, respectively. Moreover, the figures for the pKb in data set [4], in data set [5] and in data set [6] were 8.89, 7.91 and 8.23, respectively.

As for `COc1ccccc1N1CCN(CCc2ccccc2)CC1`, the Ki was 31.6 nM in data set [1], 91.2 nM in data set [2] and 16.6 nM in data set [3]. Besides, the pKb stood at 7.76 in data set [4], 7.82 in data set [5] and 8.5 in data set [6].

Turning to `COc1ccccc1N1CCN(CCc2ccc3c(c2)OCO3)CC1`, the values for the Ki in data set [1], in data set [2] and in data set [3] were 3.47 nM, 5.25 nM and 1.26 nM, respectively. Moreover, the pKb in data set [4] was 8.47; in data set [5], 8.11; in data set [6], 8.57.

As to `CCOc1ccccc1N1CCN(CCc2cccc(OC)c2)CC1`, the Ki in data set [1] was 2.95 nM; in data set [2], 25.1 nM; in data set [3], 2.57 nM. The pKb in data set [4] turned out to be 8.39; in data set [5], 8.13; in data set [6], 8.11.

Consider `COc1cccc(CCN2CCN(c3ccccc3OC(C)C)CC2)c1`, for which the results for the Ki in data set [1], in data set [2] and in data set [3] were 2.75 nM, 13.8 nM and 1.32 nM, respectively. Moreover, the values for the pKb in data set [4], in data set [5] and in data set [6] were 8.87, 8.92 and 9.46, respectively.

As a reminder, the Ki is a measure of affinity in units of concentration, obtained from inhibition or displacement. A high value points to weaker binding. For orientation: pKb means the Kb on a negative log10 scale, so that one unit is a factor of ten.

These data come from ChEMBL document CHEMBL3867431, “Synthesis and structure-activity relationships of novel arylpiperazines as potent antagonists of α1-adrenoceptor” (Eur J Med Chem, 2016).
